1 compound from PubChem BioAssay AID602134 (Broad Institute, 2011) can be followed below.

The nature of this experiment: transferrin receptor uptake blockade – imaging, Alexa594-transferrin, dry powder, selectivity assay for SR-BI HDL uptake inhibitor project, dose response (AID 602134). The note with it: mSR-BI cells; series mostly up to 35 µM. An outline of the steps:
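Assay system: mSR-BI cells; buffer or medium: serum-free DMEM with 1% BSA after serum wash; reagent: Alexa-594 transferrin, 30 µg/mL; times: 30 min transferrin exposure, 37 °C; signal: fluorescence imaging, Alexa-594 and DAPI; evaluation: normalized percent of cells with above-threshold perinuclear transferrin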

Active and inactive are the calls of the source.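 How the source made its calls: active means falling transferrin uptake with a fitted half-maximal potency at or below twice the top valid tested dose; inconclusive means flat fit with a 30 to 70% drop, or poor fit; inactive means the rest.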

Regarding `CC1CCC/C=C/C2CC(O)CC2C(O)/C=C\C(=O)O1` (stereo unspecified), the result was inactive.
